The results in this text go back to ChEMBL document CHEMBL4400512, “Searching for new agents active against Candida albicans biofilm: A series of indole derivatives, design, synthesis and biological evaluation” (Eur J Med Chem, 2019).

The structures appear in SMILES notation. Converted amounts (≈) assume the structure as drawn.

Data set [1] deals with Candida albicans. The data set is described as follows: Antibiofilm activity against Candida albicans ATCC 10231 assessed as inhibition of biofilm formation by XTT reduction assay. The format is functional. A digest of the protocol:
(§1)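 Biofilm assay after Pierce et al., with compound applied either during biofilm formation or to 24 h pre-formed (mature) biofilm. Read-out is metabolic activity of cells in the biofilm by XTT reduction. BMIC50 is the lowest concentration giving a 50% drop relative to untreated growth control. Tested in triplicate, at least two experiments on separate dates; median reported.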

Data set [2] concerns Candida albicans. The data set is described as follows: Antifungal activity against planktonic form of Candida albicans ATCC 10231 by broth microdilution method. The data set is classed as organism-based. As to conditions: in vitro. Summed up:
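CLSI M27-A3 broth microdilution. Cells grown on Sabouraud dextrose agar at 35°C for 24 h; final inoculum 1×10^3–5×10^3 cells/mL. Compounds from DMSO stocks, final DMSO below 1%, final range 256–0.25 µg/mL. Controls were DMSO 1% and fluconazole reference. MIC50 is the lowest concentration giving ≥50% growth inhibition. Three independent experiments in duplicate; median reported.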

The test system of data set [3] is Candida albicans. The experiment in a line: Antibiofilm activity against Candida albicans ATCC 10231 assessed as inhibition of mature biofilm formation by XTT reduction assay. The format is functional. Summed up: as §1
The nature of data set [4]: Toxicity in Galleria mellonella larvae assessed as larval survival at 50 ug/ml after 24 hrs relative to control. A digest of the protocol: (§2)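 Ten healthy larvae per group, stored at 15°C in the dark. Each got a 20 µL injection into the haemocoel via the last left proleg, with compound freshly made in sterile water containing <1% v/v DMSO. Larvae were incubated at 30°C and survival scored every 24 h; death was no movement on stimulation plus cuticle discolouration. Controls were untreated, pierced-only and vehicle. Mean % survival of two independent experiments.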

A short description of data set [5]: Toxicity in Galleria mellonella larvae assessed as larval survival at 500 ug/ml after 72 hrs relative to control. A digest of the protocol: as §2
A short description of data set [6]: Toxicity in Galleria mellonella larvae assessed as larval survival at 500 ug/ml after 24 hrs relative to control. Summed up:
as §2

Data set [7] is described as follows: Toxicity in Galleria mellonella larvae assessed as larval survival at 50 ug/ml after 72 hrs relative to control. A digest of the protocol: as §2
Data set [8] can be described thus: Toxicity in Galleria mellonella larvae assessed as larval survival at 5 ug/ml after 24 hrs relative to control. A digest of the protocol:
as §2

Data set [9] is described as follows: Toxicity in Galleria mellonella larvae assessed as larval survival at 5 ug/ml after 48 hrs relative to control. A digest of the protocol: as §2
The nature of data set [10]: Toxicity in Galleria mellonella larvae assessed as larval survival at 10 ug/ml after 72 hrs relative to control. Summed up: as §2
Data set [11] in a line: Toxicity in Galleria mellonella larvae assessed as larval survival at 10 ug/ml after 48 hrs relative to control. Summed up:
as §2

Data set [12] is described as follows: Toxicity in Galleria mellonella larvae assessed as larval survival at 10 ug/ml after 24 hrs relative to control. A digest of the protocol:
as §2

Data set [13] in a line: Toxicity in Galleria mellonella larvae assessed as larval survival at 100 ug/ml after 48 hrs relative to control. Summed up:
as §2

Data set [14] can be described thus: Toxicity in Galleria mellonella larvae assessed as larval survival at 50 ug/ml after 48 hrs relative to control. A digest of the protocol:
as §2

Data set [15] in a line: Toxicity in Galleria mellonella larvae assessed as larval survival at 5 ug/ml after 72 hrs relative to control. A digest of the protocol: as §2
Data set [16] in a line: Toxicity in Galleria mellonella larvae assessed as larval survival at 100 ug/ml after 24 hrs relative to control. Summed up: as §2
Data set [17] can be described thus: Toxicity in Galleria mellonella larvae assessed as larval survival at 500 ug/ml after 48 hrs relative to control. A digest of the protocol:
as §2

Data set [18] in a line: Toxicity in Galleria mellonella larvae assessed as larval survival at 100 ug/ml after 72 hrs relative to control. A digest of the protocol:
as §2

For data set [19], the system named is Candida albicans. The experiment in a line: Antifungal activity against planktonic form of Candida albicans ATCC 10261 by broth microdilution method. The format is organism-based. Conditions: in vitro. Summed up: (§3)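 Broth microdilution per CLSI M27-A3 and M27-S4. Strains were grown on Sabouraud dextrose agar at 35°C for 24 h. Final inoculum 1×10^3–5×10^3 cells/mL. Compounds were dissolved in DMSO (final <1%); 1% DMSO served as control. Final range 256–0.25 µg/mL. MIC50 is the lowest concentration giving ≥50% growth inhibition. Three independent experiments in duplicate, median; fluconazole as reference.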

In data set [20] the test system is Candida albicans. The experiment in a line: Antifungal activity against planktonic form of Candida albicans PMC 1042 by broth microdilution method. The data set is classed as organism-based. As to conditions: in vitro. A digest of the protocol: as §3
For data set [21], the system named is Candida albicans. The data set is described as follows: Antibiofilm activity against Candida albicans PMC 1042 assessed as inhibition of mature biofilm formation by XTT reduction assay. The format is functional. A digest of the protocol:
(§4)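 Biofilm method of Pierce et al. Biofilms were treated either during formation or once mature (24 h preformed). Metabolic activity of the cells within the biofilm was read by XTT reduction. BMIC50 is the lowest concentration giving a 50% drop in metabolic activity versus the untreated growth control. At least two experiments on separate dates, triplicate, reported as median.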

For data set [22], the system named is Candida albicans. The experiment in a line: Antibiofilm activity against Candida albicans PMC 1082 assessed as inhibition of biofilm formation by XTT reduction assay. The format is functional. Summed up:
as §4

Data set [23] deals with Candida albicans. The data set is described as follows: Antibiofilm activity against Candida albicans PMC 1082 assessed as inhibition of mature biofilm formation by XTT reduction assay. The format is functional. Summed up:
as §4

Data set [24] concerns Candida albicans. The data set is described as follows: Antifungal activity against planktonic form of Candida albicans PMC 1082 by broth microdilution method. The format is organism-based. Conditions: in vitro. Summed up:
as §3

Data set [25] has as its system Candida albicans. The data set is described as follows: Antibiofilm activity against Candida albicans PMC 1042 assessed as inhibition of biofilm formation by XTT reduction assay. The data set is classed as functional. A digest of the protocol: as §4
Data set [26] deals with Candida albicans. The data set is described as follows: Antibiofilm activity against Candida albicans ATCC 10261 assessed as inhibition of biofilm formation by XTT reduction assay. The format is functional. A digest of the protocol: as §4
Data set [27] has as its system Candida albicans. The experiment in a line: Antibiofilm activity against Candida albicans ATCC 10261 assessed as inhibition of mature biofilm formation by XTT reduction assay. The format is functional. Summed up: as §4

As to `C(=C\c1ccccc1)/CNCCc1c[nH]c2ccccc12`, the MBIC50 in the data set on Candida albicans [1] is 8 µg/mL; with Candida albicans [3] it was 64 µg/mL. The MIC50 in the data set on Candida albicans [2] was found to be 64 µg/mL (≈ 232 µM).
On to `O=[N+]([O-])c1ccc(CNCCc2c[nH]c3ccccc23)cc1`, for which the MBIC50 in the data set with Candida albicans [1] and in the data set with Candida albicans [3] was 32 µg/mL in each case. In the data set on Candida albicans [2], this molecule yielded an MIC50 of over 128 µg/mL.
Turning to `O=[N+]([O-])c1ccccc1CNCCc1c[nH]c2ccccc12`, the survival at 24 h in data set [4] was 90%; in data set [6], 100%; in data set [8] it was 100%; in data set [12], 100%; in [16], 90%. Moreover, the survival at 72 h in [5] was determined as 100%; in data set [7] it was 90%; in data set [10], 100%; in data set [15], 100%; in [18], 90%. Moreover, the results for the MBIC50 with Candida albicans [1] and in the data set on Candida albicans [3] were 64 µg/mL and 8 µg/mL, respectively. For the same molecule, the survival at 48 h was 100% in data set [9]; 100% in data set [11]; 90% in data set [13]; 90% in data set [14]; 100% in data set [17]. The MIC50 against Candida albicans [2] was over 128 µg/mL.
As for `O=[N+]([O-])c1ccc(CNCCc2c[nH]c3ccccc23)o1`, the MBIC50 in the data set on Candida albicans [1] and with Candida albicans [3] was 16 µg/mL in each case. In the data set with Candida albicans [2], this molecule yielded an MIC50 of over 128 µg/mL.
In the case of `c1ccc(Oc2ccc(CNCCc3c[nH]c4ccccc34)cc2)cc1`, the survival at 24 h in data set [4] stood at 100%; in data set [6], 90%; in data set [8], 100%; in [12], 100%; in data set [16] it was 100%. Further, the survival at 72 h in data set [5] was found to be 70%; in data set [7], 100%; in data set [10], 100%; in data set [15], 100%; in data set [18], 100%. In addition, the MIC50 stood at 16 µg/mL (≈ 46.7 µM) in the data set on Candida albicans [19], 64 µg/mL (≈ 187 µM) in the data set with Candida albicans [20], 4 µg/mL (≈ 11.7 µM) with Candida albicans [2] and 16 µg/mL (≈ 46.7 µM) with Candida albicans [24]. Also, the MBIC50 with Candida albicans [1] was 2 µg/mL; in the data set with Candida albicans [21], 2 µg/mL; in the data set with Candida albicans [22], 8 µg/mL; in the data set with Candida albicans [23], 2 µg/mL; with Candida albicans [3] it was 2 µg/mL; in the data set with Candida albicans [25] it was 8 µg/mL. For the same molecule, the MBIC50 in the data set with Candida albicans [26] and in the data set on Candida albicans [27] was 8 µg/mL each time. The survival at 48 h was determined as 100% in [9]; 100% in data set [11]; 100% in data set [13]; 100% in [14]; 70% in data set [17].
On to `O=C(NCCc1c[nH]c2ccccc12)c1ccc([N+](=O)[O-])o1`, for which the MBIC50 in the data set on Candida albicans [1] is 128 µg/mL; in the data set with Candida albicans [3], 16 µg/mL. In the data set on Candida albicans [2], this molecule returned an MIC50 of over 128 µg/mL.
The matching figures for `c1ccc(CNCCc2c[nH]c3ccccc23)cc1`: 32 µg/mL, 32 µg/mL and over 128 µg/mL.
`c1ccc2c(CCNCc3ccc(CNCCc4c[nH]c5ccccc45)cc3)c[nH]c2c1`: the survival at 24 h in data set [4], in data set [6], in [8], in data set [12] and in data set [16] was 100% in each case. Also, the survival at 72 h turned out to be 100% in [5]; 90% in data set [7]; 100% in data set [10]; 100% in data set [15]; 100% in data set [18]. For the same molecule, the MIC50 against Candida albicans [19] was 256 µg/mL (≈ 606 µM); with Candida albicans [20], over 256 µg/mL; with Candida albicans [2], over 128 µg/mL; with Candida albicans [24] it was over 256 µg/mL. Further, the MBIC50 with Candida albicans [1] was 16 µg/mL; in the data set on Candida albicans [21] it was 2 µg/mL; in the data set on Candida albicans [22], 8 µg/mL; with Candida albicans [23] it was 4 µg/mL; in the data set with Candida albicans [3], 8 µg/mL; in the data set on Candida albicans [25], 8 µg/mL. For the same molecule, the MBIC50 in the data set with Candida albicans [26] and with Candida albicans [27] was 4 µg/mL throughout. The survival at 48 h in [9] was 100%; in [11] it was 100%; in data set [13] it was 100%; in data set [14], 90%; in data set [17], 100%.
With `OC(Cn1cncn1)(Cn1cncn1)c1ccc(F)cc1F` [FLUCONAZOLE], the MIC50 is 2 µg/mL (≈ 6.53 µM) in the data set on Candida albicans [19], 8 µg/mL (≈ 26.1 µM) with Candida albicans [20], 0.5 µg/mL (≈ 1.63 µM) against Candida albicans [2] and 0.125 µg/mL (≈ 0.408 µM) against Candida albicans [24]. Also, the MBIC50 in the data set on Candida albicans [1] was 128 µg/mL; with Candida albicans [21] it was over 64 µg/mL; with Candida albicans [22], over 64 µg/mL; in the data set with Candida albicans [23], over 64 µg/mL; in the data set on Candida albicans [3], over 128 µg/mL; with Candida albicans [25] it was over 64 µg/mL. For the same molecule, the MBIC50 in the data set with Candida albicans [26] and in the data set on Candida albicans [27] was over 64 µg/mL each time.
Consider `Brc1ccccc1CNCCc1c[nH]c2ccccc12`, for which the MBIC50 in the data set with Candida albicans [1] and in the data set with Candida albicans [3] was 16 µg/mL in each case. In the data set with Candida albicans [2], the MIC50 came to 128 µg/mL (≈ 389 µM).
